ChEMBL document CHEMBL1149394, “Guiding farnesyltransferase inhibitors from an ECLiPS library to the catalytic zinc” (Bioorg Med Chem Lett, 2006)

Assays:
[1] = target: T1, Protein farnesyltransferase (Homo sapiens, UniProt P49354+P49356); experiment: Inhibitory activity against Ha-Ras processing in COS7 cells; assay type: functional, cell-based, COS-7
[2] = target: T1, Protein farnesyltransferase; experiment: Inhibitory activity against farnesyltransferase quantified by SPA assay; assay type: protein-complex assay
[3] = system: Mus musculus; experiment: AUC in mice at 10 mg/kg, po; assay type: ADME, organism-based, Plasma; design: dose 10 mg/kg, route oral; details: in vivo
[4] = Bioavailability in mice; assay type: ADME, organism-based; details: mouse, in vivo
[5] = target: Geranylgeranyl transferase type I (Homo sapiens, UniProt P49354+P53609); experiment: Inhibitory activity against Geranylgeranyltransferase 1; assay type: protein-complex assay
[6] = Cmax in mice at 10 mg/kg, po; assay type: ADME, organism-based; design: dose 10 mg/kg, route oral; details: mouse, in vivo
[7] = target: T1, Protein farnesyltransferase; experiment: Inhibitory activity against Farnesyltransferase quantified by modified SPA assay with improved sensitivity; assay type: protein-complex assay
Summary of the method: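 Scintillation proximity assay, high-sensitivity version. Purified FTase (30 pM final) was pre-incubated with inhibitor or DMSO control (5% v/v final) for 15 min at room temperature. The reaction was started with biotin-CVLS (100 nM final) and run for 60 min at 37 °C. It was quenched with a cold suspension of 250 mM EDTA pH 8.0, 0.5% BSA and SPA beads, then the IC50 was determined.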

[8] = system: Liver microsomes; experiment: Metabolic stability in rat liver microsome; assay type: ADME
Summary of the method: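 Rat liver microsomes (cytochrome P450 content 6.7 µM) incubated 60 min at 37 °C with compound at 10 µM, KPi pH 7.4 and freshly prepared NADPH, in 1.0 ml final. Read-out is percent of compound remaining.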

| Structure (SMILES) | IC50 [1] | IC50 [2] | further results |
| --- | --- | --- | --- |
| CCCCC(=O)N1CCN(C2c3ccc(Cl)cc3CCc3cc(Br)cnc32)CC1C(=O)Nc1cnccn1 (configuration not stated) | 0.57 µM | 0.19 µM | – |
| CC(C)NC(=O)N1CCN(C2c3ccc(Cl)cc3CCc3cc(Br)cnc32)CC1C(=O)NCc1cccnc1 (configuration not stated) | 0.14 µM | 0.047 µM | – |
| CC(C)CC(=O)N1CCN(C2c3ccc(Cl)cc3CCc3cc(Br)cnc32)CC1C(=O)NCc1cccnc1 (configuration not stated) | 0.05 µM | 0.0073 µM | – |
| CN(C)C(=O)CCC(=O)N1CCN(C2c3ccc(Cl)cc3CCc3cc(Br)cnc32)CC1C(=O)NCc1cccnc1 (configuration not stated) | 0.011 µM | 0.013 µM | – |
| O=C(O)CCCC(=O)N1CCN(C2c3ccc(Cl)cc3CCc3cc(Br)cnc32)CC1C(=O)NCc1cccnc1 (configuration not stated) | > 0.2 µM | 0.007 µM | – |
| CCCCC(=O)N1CCN(C2c3ccc(Cl)cc3CCc3cc(Br)cnc32)CC1C(=O)NCc1cccnc1 (configuration not stated) | 0.064 µM | 0.0057 µM | – |
| CC(C)(C)CC(=O)N1CCN(C2c3ccc(Cl)cc3CCc3cc(Br)cnc32)CC1C(=O)NCc1cccnc1 (configuration not stated) | 0.12 µM | 0.012 µM | – |
| COC(=O)CCCCC(=O)N1CCN(C2c3ccc(Cl)cc3CCc3cc(Br)cnc32)CC1C(=O)NCc1cccnc1 (configuration not stated) | 0.062 µM | 0.0079 µM | – |
| COCCC(=O)N1CCN(C2c3ccc(Cl)cc3CCc3cc(Br)cnc32)CC1C(=O)NCc1cccnc1 (configuration not stated) | 0.1 µM | 0.02 µM | – |
| CC(=O)CCC(=O)N1CCN(C2c3ccc(Cl)cc3CCc3cc(Br)cnc32)CC1C(=O)NCc1cccnc1 (configuration not stated) | 0.047 µM | 0.011 µM | – |
| CCCCC(=O)N1CCN(C2c3ccc(Cl)cc3CCc3cc(Br)cnc32)CC1C(=O)Nc1cc(C)no1 (configuration not stated) | > 4.5 µM | 0.56 µM | – |
| CC(C)CNC(=O)N1CCN(C2c3ccc(Cl)cc3CCc3cc(Br)cnc32)CC1C(=O)NCc1cccnc1 (configuration not stated) | 0.052 µM | 0.008 µM | – |
| CC(C)(C)NC(=O)N1CCN(C2c3ccc(Cl)cc3CCc3cc(Br)cnc32)CC1C(=O)NCc1cccnc1 (configuration not stated) | 0.054 µM | 0.015 µM | – |
| CC(C)(C)OC(=O)N1CCN(C2c3ccc(Cl)cc3CCc3cc(Br)cnc32)CC1C(=O)NCc1cccnc1 (configuration not stated) | > 0.2 µM | 0.022 µM | – |
| CCCCC(=O)N1CCN(C2c3ccc(Cl)cc3CCc3cc(Br)cnc32)CC1C(=O)NCc1ccc[n+]([O-])c1 (configuration not stated) | > 0.2 µM | – | – |
| CCOCC(=O)N1CCN(C2c3ccc(Cl)cc3CCc3cc(Br)cnc32)CC1C(=O)NCc1cccnc1 (configuration not stated) | 0.16 µM | 0.021 µM | – |
| CCCCCC(=O)N1CCN(C2c3ccc(Cl)cc3CCc3cc(Br)cnc32)CC1C(=O)NCc1cccnc1 (configuration not stated) | 0.075 µM | 0.008 µM | – |
| CC(=O)CCCC(=O)N1CCN(C2c3ccc(Cl)cc3CCc3cc(Br)cnc32)CC1C(=O)NCc1cccnc1 (configuration not stated) | 0.054 µM | 0.0084 µM | – |
| CC(=O)CCCCC(=O)N1CCN(C2c3ccc(Cl)cc3CCc3cc(Br)cnc32)CC1C(=O)NCc1cccnc1 (configuration not stated) | 0.049 µM | 0.008 µM | – |
| CCCCC(=O)N1CCN(C2c3ccc(Cl)cc3CCc3cc(Br)cnc32)CC1C(=O)Nc1cccnc1 (configuration not stated) | 0.1 µM | 0.018 µM | – |

Further lines, with some results ahead:

| IC50 [1] | IC50 [2] | Structure (SMILES) | further results |
| --- | --- | --- | --- |
| 0.0097 µM | 0.013 µM | O=C(NCCCc1c[nH]cn1)C1CN(C2c3ccc(Cl)cc3CCc3cc(Br)cnc32)CCN1C(=O)NC1CCCCC1 (configuration not stated) | – |
| 0.00056 µM | 0.0015 µM | O=C(NCCCn1ccnc1)C1CN(C2c3ccc(Cl)cc3CCc3cc(Br)cnc32)CCN1C(=O)NC1CCCCC1 (stereo in doubt; 41b) | AUC [3]: 1660 ng·h/mL; bioavailability [4]: 10.6%; IC50 [5]: > 10 µM; Cmax [6]: 2550 nM |
| 0.045 µM | 0.0091 µM | CCCCNC(=O)N1CCN(C2c3ccc(Cl)cc3CCc3cc(Br)cnc32)CC1C(=O)NCc1cccnc1 (configuration not stated) | – |
| 0.065 µM | 0.017 µM | O=C(NCc1cccnc1)C1CN(C2c3ccc(Cl)cc3CCc3cc(Br)cnc32)CCN1C(=O)C1CCCC1 (configuration not stated) | – |
| 0.0086 µM | 0.0055 µM | O=C(NCc1cccnc1)C1CN(C2c3ccc(Cl)cc3CCc3cc(Br)cnc32)CCN1C(=O)NC1CCCCC1 (configuration not stated) | – |
| 0.091 µM | 0.026 µM | Cn1cnc(CCNC(=O)C2CN(C3c4ccc(Cl)cc4CCc4cc(Br)cnc43)CCN2C(=O)NC2CCCCC2)c1 (configuration not stated) | – |
| 0.053 µM | 0.01 µM | O=C(NCc1cccnc1)C1CN(C2c3ccc(Cl)cc3CCc3cc(Br)cnc32)CCN1C(=O)NCC1CCCCC1 (configuration not stated) | – |
| 0.018 µM | 0.007 µM | O=C(NCCc1c[nH]cn1)C1CN(C2c3ccc(Cl)cc3CCc3cc(Br)cnc32)CCN1C(=O)NC1CCCCC1 (configuration not stated) | – |
| – | 0.76 µM | Cc1noc(C)c1CNC(=O)C1CN(C2c3ccc(Cl)cc3CCc3cc(Br)cnc32)CCN1C(=O)NC1CCCCC1 (configuration not stated) | – |
| > 0.2 µM | 0.08 µM | CCCCC(=O)N1CCN(C2c3ccc(Cl)cc3CCc3cc(Br)cnc32)CC1C(=O)NCc1ncc[nH]1 (configuration not stated) | – |
| 0.038 µM | 0.02 µM | O=C(NCc1cccnc1)C1CN(C2c3ccc(Cl)cc3CCc3cc(Br)cnc32)CCN1C(=O)CCC1CCCCC1 (configuration not stated) | – |
| 0.013 µM | 0.0073 µM | Cn1cncc1CCNC(=O)C1CN(C2c3ccc(Cl)cc3CCc3cc(Br)cnc32)CCN1C(=O)NC1CCCCC1 (configuration not stated) | – |
| 0.059 µM | 0.019 µM | CCCNC(=O)N1CCN(C2c3ccc(Cl)cc3CCc3cc(Br)cnc32)CC1C(=O)NCc1cccnc1 (configuration not stated) | – |
| 0.052 µM | 0.0091 µM | O=C(NCc1cccnc1)C1CN(C2c3ccc(Cl)cc3CCc3cc(Br)cnc32)CCN1C(=O)NC1CCCCCC1 (configuration not stated) | – |
| 0.0042 µM | 0.0045 µM | O=C(NCCCn1ccnc1)C1CN(C2c3ccc(Cl)cc3CCc3cc(Br)cnc32)CCN1C(=O)NC1CCCCC1 (stereo in doubt; 41) | – |
| 0.26 µM | 0.051 µM | O=C(NCc1cccnc1)C1CN(C2c3ccc(Cl)cc3CCc3cc(Br)cnc32)CCN1C(=O)NC1CC1 (configuration not stated) | – |
| 0.02 µM | 0.014 µM | O=C(NCCCN1CCCC1=O)C1CN(C2c3ccc(Cl)cc3CCc3cc(Br)cnc32)CCN1C(=O)NC1CCCCC1 (configuration not stated) | – |
| > 10 µM | 0.49 µM | O=C(Nc1nncs1)C1CN(C2c3ccc(Cl)cc3CCc3cc(Br)cnc32)CCN1C(=O)NC1CCCCC1 (configuration not stated) | – |
| 0.0012 µM | 0.002 µM | O=C(NCCCn1ccnc1)C1CN(C2c3ccc(Cl)cc3CCc3cc(Br)cnc32)CCN1C(=O)NC1CCCCC1 (stereo in doubt; 41a) | IC50 [7]: 0.0001 µM; IC50 [5]: 22 µM; Stability [8]: > 95% |
| 0.06 µM | – | CCCCC(=O)N1CCN(C2c3ccc(Cl)cc3CCc3cc(Br)cnc32)CC1C(=O)NCCc1c[nH]cn1 (configuration not stated) | – |
| 0.028 µM | 0.014 µM | O=C(NCc1cccnc1)C1CN(C2c3ccc(Cl)cc3CCc3cc(Br)cnc32)CCN1C(=O)NC1CCCC1 (configuration not stated) | – |
| 0.55 µM | 0.061 µM | Cc1ccc(CNC(=O)C2CN(C3c4ccc(Cl)cc4CCc4cc(Br)cnc43)CCN2C(=O)NC2CCCCC2)cn1 (configuration not stated) | – |
| 0.21 µM | 0.045 µM | CCCCC(=O)N1CCN(C2c3ccc(Cl)cc3CCc3cc(Br)cnc32)CC1C(=O)NCc1c[nH]cn1 (configuration not stated) | – |
| 0.085 µM | 0.012 µM | O=C(NCc1cccnc1)C1CN(C2c3ccc(Cl)cc3CCc3cc(Br)cnc32)CCN1C(=O)C1CCCCCC1 (configuration not stated) | – |
